CR mimetic SO: lowers age-related superoxide in aged yeast cells | 330,000 compounds, 0.18% hits | superoxide response (% of plate mean), % at 10 µM | S. cerevisiae aged cells, superoxide DHE fluorescence; hits give low values;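 active = superoxide response under a set limit, about three screen SD below normal, cut at about 65% in these data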;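 also: yeast aged for seven days with compound at 30 °C before DHE staining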
TbMetRS inhib: Trypanosoma brucei MetRS inhibition | purified T. brucei MetRS, ATP depletion, Kinase-Glo luminescence | inhibition, % at 11.9 µM | 360,000 compounds, 0.4% hits;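 active = inhibition above a per-plate cutoff of the control wells' mean inhibition plus 3 SD, cut at about 5.5% in these data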
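Assay system: T. brucei methionyl-tRNA synthetase, purified | Medium: HEPES buffer with MgCl2, KCl, DTT, spermine, BSA, pyrophosphatase | Compound: 11.9 µM single point | Incubation: 15 min enzyme-compound preincubation, 2 h reaction, 10 min detection, 25 °C | Measured by: Kinase-Glo luciferase luminescence reporting remaining unconsumed ATP | Measure: % inhibition normalized to control-well medians | Replication: Singlicate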
HDAC3 inhib: human HDAC3 inhibition | O15379 | recombinant HDAC3, fluorogenic peptide/trypsin coupled, fluorescence | inhibition, % at 8.3 µM | 320,000 compounds, 0.15% hits | AID 2718; in the data active = inhibition above about 26%, passing the limit was not always enough
Target sequence (O15379 whole entry, looked up): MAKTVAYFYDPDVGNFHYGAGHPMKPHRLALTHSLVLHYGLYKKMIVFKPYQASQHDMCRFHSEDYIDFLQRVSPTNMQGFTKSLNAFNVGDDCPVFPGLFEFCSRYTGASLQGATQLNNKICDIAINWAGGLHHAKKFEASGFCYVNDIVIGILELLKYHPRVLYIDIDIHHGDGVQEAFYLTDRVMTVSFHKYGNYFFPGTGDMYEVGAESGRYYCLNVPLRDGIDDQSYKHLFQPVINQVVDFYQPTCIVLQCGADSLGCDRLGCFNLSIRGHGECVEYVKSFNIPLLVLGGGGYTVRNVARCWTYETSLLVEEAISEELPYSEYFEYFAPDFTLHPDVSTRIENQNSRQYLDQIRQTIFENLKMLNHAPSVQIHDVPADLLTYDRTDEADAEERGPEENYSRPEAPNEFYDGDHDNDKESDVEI
IDE inh: inhibits human insulin-degrading enzyme in HEK cells. P14735. AID 434962. 320,000 compounds, 0.41% hits. inhibition, % at 5.59 µM. FAbetaB cleavage, fluorescence polarization;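 active = percent inhibition above the average of all tested compounds plus 3 SD, set per screening campaign, cut at about 16% in these data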;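 also: IDE supplied by intact live HEK cells; FP after avidin binding of uncleaved biotin substrate so inhibition keeps polarization high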
Efflux pump mplx: inhibitors of Candida antifungal efflux pumps expressed in yeast; S. cerevisiae Candida pump triplex, Nile Red efflux; inhibition, % at 10 µM; 330,000 compounds, 0.44% hits; AID 485275;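 active = plate passing quality check with inhibition over a set limit, or well fluorescence over plate mean plus 4 SD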;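 also: Nile Red retained in pooled yeast measured as flow cytometry median fluorescence; higher means more Nile Red kept so more efflux inhibition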
IDE act: activators of human insulin-degrading enzyme in cells; 340,000 compounds, 0.073% hits; HEK cells, FAbeta-B cleavage, fluorescence polarization; 0% vehicle, 100% cell-free pure enzyme wells; P14735; activation, % at 5.96 µM;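 active = activation above the mean of all tested compounds plus 3 SD, set per screening campaign, cut at about 17% in these data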
CR mimetic CP: yeast aging superoxide inhibition, cherry pick confirmation | shares compounds with CR mimetic SO | S. cerevisiae aging, superoxide DHE fluorescence; hits give low values | superoxide response (% of plate), % at 10 µM | 850 compounds, 1% hits | AID 434994;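 active = superoxide signal below 65% of the plate average of sample wells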;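 also: cells aged with compound for 7 days at 30 degrees C before staining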
DHE counter: counter-screen for compounds affecting DHE oxidation and fluorescence in yeast | shares compounds with CR mimetic SO | S. cerevisiae BY4741, flow cytometry; hits give low values | fluorescence response, % at 10 µM | 850 tested, under 10 active;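 active = fluorescence response below 15%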;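 also: lower means stronger quenching of DHE signal or ROS scavenging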
Each line names hits and unclear results; the compound was inactive in the other large screens (follow-up assays come after a bar, where shown). Sampled rows, rich in hits. Any-hit rate of the full collection: about 1.4%.

CCCCOc1ccc(-c2cc(C(=O)NNC(=S)NCC)c3ccccc3n2)cc1	CR mimetic SO 61.7 | CR mimetic CP inactive | DHE counter inactive
CC(=O)N1CCc2cc(C(=O)CN3CCN(c4ccccc4F)CC3)ccc21	none
C[C@H](CO)N1C[C@H](C)[C@@H](CN(C)Cc2ccccc2)Oc2c(NC(=O)C3CC3)cccc2C1=O	none
COc1ccc2c(c1)c1ccccc1n2C	none
CC(=O)Oc1ccc(Nc2ccccc2)cc1	CR mimetic SO 50 | CR mimetic CP inactive | DHE counter inactive
NC1=C(c2ccccc2)C(=O)NC1=O	CR mimetic SO 37 | CR mimetic CP inactive | DHE counter inactive
COc1ccccc1NC(=O)CSc1ccc(-c2ccco2)nn1	none
Cc1noc(C)c1-c1ccc(C(=O)NCCc2ccccc2)c2occc12	none (no result: CR mimetic SO, HDAC3 inhib, IDE inh, Efflux pump mplx, IDE act)
Cc1cccc(NC(=O)CCS(=O)(=O)c2ccc(Br)cc2)c1	none
Cc1ccc(CNC(=O)c2ccc3c(c2)NC(=O)CS3)cc1	none
Cc1ccc(OCCNC(=O)[C@H]2O[C@@H](n3cnc4c(N)ncnc43)[C@H](O)[C@@H]2O)cc1C	none (no result: CR mimetic SO, HDAC3 inhib, IDE inh, Efflux pump mplx, IDE act)
CC(C)(C)c1ccc(NS(=O)(=O)c2ccc(N)cc2)cc1	none | CR mimetic CP inactive | DHE counter inactive
Cc1cccc(NC(=O)c2cc(C)nc3ccccc23)c1	CR mimetic SO 55.6 | CR mimetic CP inactive | DHE counter inactive
CCOC(=O)c1cnc2cc(F)c(F)cc2c1N1CCN(C)CC1	none
Cc1ccc(C)c(N2CCN(C(=O)c3ccccc3Br)CC2)c1	none | CR mimetic CP inactive | DHE counter inactive
c1ccc2c(c1)[nH]c1c(N3CCSCC3)ncnc12	none
O=C(CN1CCN(c2ccccn2)CC1)Nc1ccccc1	none | CR mimetic CP inactive | DHE counter inactive
C=C(C)CNC(=S)NNC(=O)CCn1c2ccc(Cl)cc2c2cc(Cl)ccc21	none | CR mimetic CP inactive | DHE counter inactive
CC(C)(C)C(c1nc2ccccc2[nH]1)n1c(-c2cc(Cl)cc(Cl)c2)nc2ccccc21 (stereo unspecified)	none (no result: CR mimetic SO, HDAC3 inhib, IDE inh, Efflux pump mplx, IDE act)
O=C(Nc1ccc2cn[nH]c2c1)c1c(Cl)cccc1Cl	none
CC(C)Nc1ncnc2c1cnn2-c1ccccc1	none | CR mimetic CP inactive | DHE counter inactive
CCOc1ccc(N=Nc2c(=O)[nH]n3c(C)cc(C)nc23)cc1	CR mimetic SO 52.4 | CR mimetic CP inactive | DHE counter inactive
Cc1cc(NC(=O)CN2CCN(c3ccccn3)CC2)ccc1Br	none | CR mimetic CP inactive | DHE counter inactive
CCn1c2ccccc2c2cc(CNCc3ccc(OC)cc3OC)ccc21	none
COc1cc(C)c(/C=C(\C#N)C(=O)Nc2cccc(C)c2)cc1C(C)C	CR mimetic SO 50.2 | CR mimetic CP inactive | DHE counter inactive
CC(=O)NCCN=C(C)c1sc2ccccc2c1O	none
COc1ccc2[nH]cc(C(=O)C(=O)N3CCCCC3)c2c1	none
O=C(CN1CCN(c2ccccn2)CC1)Nc1ccc(F)c(F)c1	none | CR mimetic CP inactive | DHE counter inactive
COCn1c(-c2ccc(OC)c(OC)c2)nc2ccccc21	none
O=C(O)C(Cc1c[nH]c2ccccc12)N1C(=O)C2C3c4ccccc4C(c4ccccc43)C2C1=O (stereo unspecified)	none
CC1(C)C(=O)CC[C@@]2(C)[C@H]1CC[C@@]1(C)CC3=C(CC[C@@H]12)[C@@]1(C)CCC(=O)C(C)(C)[C@@H]1CC3	CR mimetic SO 63.9 (no result: TbMetRS inhib, IDE act) | CR mimetic CP inactive | DHE counter inactive
Nc1ccc(S(=O)(=O)Nc2ccc(S(N)(=O)=O)cc2)cc1	none | CR mimetic CP inactive | DHE counter inactive
C#CCOCCOCCOCCNc1nc(N2CCN(C(=O)CCCCCCCCCCNC(=O)[C@H]([C@@H](C)CC)n3cc(CCCCCN)nn3)CC2)nc(N2CCN(C(=O)CCCCCCCCCCNC(=O)[C@@H]([C@H](C)CC)n3cc(CCCCCN)nn3)CC2)n1	none (no result: TbMetRS inhib, IDE act)
O=C(CN1CCN(c2ccccn2)CC1)Nc1ccc(F)cc1	none | CR mimetic CP inactive | DHE counter inactive
C=C(C)CNC(=S)NNC(=O)CCn1c2cc(Cl)ccc2c2ccc(Cl)cc21	none | CR mimetic CP inactive | DHE counter inactive
Cc1noc(C)c1C(=O)N(CC(C)C)c1nc2ccccc2s1	CR mimetic SO 61 | CR mimetic CP inactive | DHE counter inactive
N=c1oc2cc(O)ccc2cc1C(=O)Nc1ccc(Cl)cc1	CR mimetic SO 50 | CR mimetic CP inactive | DHE counter inactive
COc1ccc(CC(=O)OCC(=O)Nc2cc(Cl)ccc2C)cc1	CR mimetic SO 63.4 | CR mimetic CP inactive | DHE counter inactive
Cc1ccccc1NC(=O)CSc1nnnn1C	CR mimetic SO 60 | CR mimetic CP inactive | DHE counter inactive
CCOC(=O)C1=CCN(S(=O)(=O)c2ccccc2F)C1c1ccc(F)cc1 (stereo unspecified)	none (no result: CR mimetic SO, HDAC3 inhib, IDE inh, Efflux pump mplx, IDE act)
COc1ccccc1-c1cn(CC[C@@H]2CC[C@H](NC(=O)C3CCC3)[C@@H](CO)O2)nn1	none (no result: CR mimetic SO, HDAC3 inhib, IDE inh, Efflux pump mplx, IDE act)
Cc1cc(C)cc(NC(=S)N2C3CCCC2CC(NC(=O)C2CC2)C3)c1 (stereo unspecified)	none
CCC(CC)NCc1ccc2c(c1)c1ccccc1n2CC	none | CR mimetic CP inactive | DHE counter inactive
Clc1cccc(-c2ccc(C=Nc3ccc(N4CCOCC4)cc3)o2)c1	CR mimetic SO 52.9 | CR mimetic CP inactive | DHE counter inactive
CCOc1ccccc1NC(=O)COC(=O)C(CC(C)C)N1C(=O)C2CC=CCC2C1=O (stereo unspecified)	CR mimetic SO 65 | CR mimetic CP inactive | DHE counter inactive
Cc1cc(C)c(NC(=O)CN2CCN(c3ccccn3)CC2)c(C)c1	none | CR mimetic CP inactive | DHE counter inactive
CC(C)=NNC(=O)c1c(O)c2ccccc2[nH]c1=O	CR mimetic SO 62.1 | CR mimetic CP inactive | DHE counter inactive
O=C(NC1CCCCCCC1)c1cc([N+](=O)[O-])ccc1Cl	CR mimetic SO 63 | CR mimetic CP inactive | DHE counter inactive
O=C(Cn1cnc2ccccc21)N/N=C/c1ccccn1	CR mimetic SO 21 | CR mimetic CP inactive | DHE counter inactive
CNC(=O)c1c(NC(=O)c2ccc(S(=O)(=O)N(C)c3ccccc3)cc2)sc2c1CCN(C(C)C)C2	CR mimetic SO 54 (no result: TbMetRS inhib, IDE act) | CR mimetic CP inactive | DHE counter inactive
COC(=O)c1ccc(NC(=O)CN2CCN(c3ccccn3)CC2)cc1	none | CR mimetic CP inactive | DHE counter inactive
CN(C)CCNc1ncnc2c1cnn2-c1ccc(Cl)cc1	none | CR mimetic CP inactive | DHE counter inactive
Cc1ccc(OCCNC(=O)CCNS(=O)(=O)c2ccc3ccccc3c2)cc1	none
Cc1ccccc1NC(=O)CSc1ccc(-c2ccc(-n3cccn3)cc2)nn1	none | CR mimetic CP inactive | DHE counter inactive
CSc1ncccc1C(=O)OCC(=O)NC(C)C	none
